The results in this text go back to PubChem BioAssay.

Experiment [1] in a line: OD615 S. cerevisiae growth inhibition, permissive medium, pilot counter-assay, permissive growth control for S. cerevisiae lifespan shortening project (AID 705;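 active means growth inhibition above 25% in both replicates, a cutoff set 3 SD above the mean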). Conditions: OD615, 24 h, at 10 µM, stronger effect = higher value. The procedure, abridged:
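System: S. cerevisiae with engineered DeaD lifespan system / Measured by: absorbance (optical density) at 615 nm / Read-out: reduction in yeast growth (OD615) / Times: 4 h cell pre-growth, 24 h exposure at 30 °C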

The nature of experiment [2]: Restrictive medium S. cerevisiae growth inhibition, OD615, pilot screen of yeast lifespan reduction project, restrictive growth control (AID 706;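 active means growth inhibition above a set limit, 3 SD over mean compound inhibition, in both replicates, cut at about 43% in these data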;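 further: modified DeaD lifespan yeast strain shifted to restrictive glucose medium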). Conditions: OD615, 48 h, at 10 µM, stronger effect = higher value. The procedure, abridged: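 System: Engineered S. cerevisiae DeaD strain | Buffer or medium: Glucose-based CSMM-D restrictive medium | Schedule: 4 h pre-incubation, 48 h exposure at 30 °C | Technique: Optical density at 615 nm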

Experiment [3] is described as follows: viability gain of MRP-1-high H69AR cells under doxorubicin, pilot screen, MRP-1 activator project, CellTiter-Glo, duplicate (AID 807;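 active means viability increase at or above a cutoff of the median across tested compounds plus 3 SD, cut at about 8.5% in these data, passing the limit was not always enough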;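 further: compound pretreatment 18-22 h then 72 h combined with doxorubicin; 0% = doxorubicin alone and 100% = vehicle without doxorubicin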). Conditions: H69AR viability with doxorubicin, CellTiter-Glo luminescence; at 10 µM; stronger effect = higher value.
Experiment [4] is described as follows: growth suppression of beta-catenin knockout HCT116, pilot screen, human colon tumor cells (AID 823;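 active means cell viability at or below a set limit in both duplicate runs, the limit being the all-compound median minus 4 SD, cut at about 23% in these data, passing the limit was not always enough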;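 further: 0% = wells killed by 20 µM Hyamine and 100% = untreated DMSO cell wells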). Conditions: CellTiter-Glo, 60 h, at 10 µM, stronger effect = lower value. (Cellular ATP, detected with luciferase, serves as a proxy for viable cell number.)
Experiment [5] is described as follows: growth suppression of PTEN-deleted HCT116, pilot screen, cell-based, HCT116 clonal line, CellTiter-Glo (AID 824;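 active means viability at or below 27.92% in each of two runs, the all-compound median minus 4 SD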;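 further: 0% = 20 µM Hyamine control and 100% = vehicle cell control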). Conditions: 60 h, at 10 µM, stronger effect = lower value.
A short description of experiment [6]: inhibitors of the yeast RAM network, pilot screen, dse1pr::URA3 reporter, 5-FOA selection (AID 869;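 active means inhibition over a set limit, the all-compound mean plus 3 SD, in both replicate runs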;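 further: 0% = DMSO wells with no growth and 100% = 10 µM 1-NA-PP1 with full growth; RAM network block rescues cells from 5-FOA so hits raise OD615 growth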). Conditions: S. cerevisiae dse1pr::URA3 5-FOA growth, OD615, 2 d; at 10 µM; stronger effect = higher value; strain carries analog-sensitive mutant Cbk1 kinase.
Experiment [7] is described as follows: RAM signaling pathway blockade in yeast – S. cerevisiae, Pdr1DBD-CYC8 efflux-inhibited sensitized strain, primary screen (AID 1298).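 Further: 0% = DMSO untreated cells without growth and 100% = 10 µM 1-NA-PP1 full growth; higher means more yeast growth rescued from 5-FOA killing.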 Conditions: S. cerevisiae cbk1-as DSE1-URA3 strain, 5-FOA growth OD615, 2 d; at 50 µM; stronger effect = higher value.

A number with no mark means an inactive call. Records with an inconclusive call do not appear. The source made the active and inactive calls.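 How the source made its calls, unless noted: active means RAM network inhibition above 8.4% in each of two replicates, 3 SD over the compound average; inconclusive means above 8.4% inhibition in only one replicate; inactive means 8.4% inhibition or less in each replicate.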

On to `COc1cc(NC(=O)C2CCCN2C(=O)C2CCC(C)CC2)cc(OC)c1OC` (stereo not given), for which the growth inhibition in experiment [1] was -6.57%; in experiment [2], -3.52%. Also, in experiment [3], the viability increase was -1.44%. Besides, the viability is 96.3% in experiment [4] and 93.2% in experiment [5]. For the same compound, the inhibition in experiment [6] was 2.65%. Moreover, the RAM network inhibition in experiment [7] is 1.46%.
As for `O=C(NCCN1CCOCC1)c1ccc2c(c1)ncn2C1CCCC1`, the values for the growth inhibition in experiment [1] and in experiment [2] were -10% and 5.44%, respectively. The viability increase in experiment [3] is -0.55%. Also, the figures for the viability in experiment [4] and in experiment [5] were 106% and 105%, respectively. Further, the inhibition in experiment [6] is 1.44%. In addition, the RAM network inhibition in experiment [7] is 4.43%.
For `O=C(Cn1ncc2c(=O)oc3ccccc3c21)N1CCc2ccccc2C1`, the growth inhibition is -12.5% in experiment [1] and -12.7% in experiment [2]. For the same compound, in experiment [3], the viability increase is -1.69%. The viability in experiment [4] is 103%; in experiment [5] it was 94.7%. Also, the inhibition in experiment [6] was 0.645%. Also, the RAM network inhibition in experiment [7] is -0.07%.
Regarding `C=CCn1c(=N)n(CC(O)COc2ccc(OC)cc2)c2ccccc21` (stereo not given), the growth inhibition in experiment [1] was -10.9%; in experiment [2], 1.67%. The viability increase in experiment [3] is -4.96%. Moreover, the figures for the viability in experiment [4] and in experiment [5] were 64.8% and 69%, respectively. Also, the inhibition in experiment [6] is -0.445%. In experiment [7], the RAM network inhibition is -0.51%.
In the case of `Cn1c(Cn2c(=O)sc3ccccc32)nnc1SCC(=O)N1CCCCCC1`, the growth inhibition was -15% in experiment [1] and -23.5% in experiment [2]. The viability increase in experiment [3] is -0.71%. The viability was 102% in experiment [4] and 95.2% in experiment [5]. Moreover, in experiment [6], the inhibition was 2.58%. The RAM network inhibition in experiment [7] is 1.04%.
As to `CCNc1nc(OCCNS(=O)(=O)c2cc(C)ccc2C)nc(N(C)C)n1`, the figures for the growth inhibition in experiment [1] and in experiment [2] were -7.45% and -11.1%, respectively. For the same compound, the viability increase in experiment [3] is -0.92%. For the same compound, the viability in experiment [4] was 78.7%; in experiment [5] it was 78.8%. In addition, in experiment [6], the inhibition was 0.025%. Moreover, in experiment [7], the RAM network inhibition was -0.63%.
On to `c1ccc(CN2CCN(c3nc4ccccc4n4cnnc34)CC2)cc1`, for which the growth inhibition is -4.76% in experiment [1] and -16.2% in experiment [2]. Moreover, in experiment [3], the viability increase is -1.7%. Moreover, the viability was 94.8% in experiment [4] and 86% in experiment [5]. For the same compound, the inhibition in experiment [6] was 0.625%. Also, in experiment [7], the RAM network inhibition is 2.12%.
For `Cn1c2ccc(Cl)cc2c2nc3ccccc3nc21`, the growth inhibition in experiment [1] was -12.8%; in experiment [2] it was -4%. The viability increase in experiment [3] is -5.07%. Besides, the results for the viability in experiment [4] and in experiment [5] were 74.7% and 76.6%, respectively. Further, in experiment [6], the inhibition is 7.62% (active). Moreover, the RAM network inhibition in experiment [7] is 12.6%.
On to `COc1ccc(N(CC(=O)N2CC=C(c3ccccc3)CC2)S(=O)(=O)c2c(C)noc2C)cc1`, for which the growth inhibition in experiment [1] is -3.14%; in experiment [2] it was 1.52%. The viability increase in experiment [3] was -4.79%. For the same compound, the viability in experiment [4] was 98.1%; in experiment [5] it was 97.2%. In addition, in experiment [6], the inhibition was 1.41%. Further, the RAM network inhibition in experiment [7] is 2.09%.
For the compound `COc1ccccc1-c1nc(-c2ccccn2)no1`, the growth inhibition in experiment [1] is -10.5%; in experiment [2] it was -2.21%. In addition, the viability increase in experiment [3] was -5.99%. For the same compound, the viability in experiment [4] is 45.5%; in experiment [5], 39.7%. In addition, the inhibition in experiment [6] is 0.975%. Moreover, the RAM network inhibition in experiment [7] was 0.42%.
As to `CCOC(=O)c1c(C)nc(-c2ccccc2)nc1NC(C)=O`, the growth inhibition in experiment [1] is -15.7%; in experiment [2] it was -5.61%. Besides, the viability increase in experiment [3] was -0.84%. The viability in experiment [4] was 92%; in experiment [5] it was 89.5%. The inhibition in experiment [6] was 1.92%. For the same compound, the RAM network inhibition in experiment [7] is 7.29%.
For `CS(=O)(=O)n1nc(C(=O)N2CCOCC2)nc1N`, the growth inhibition in experiment [1] is -10%; in experiment [2], -18.6%. Besides, the viability increase in experiment [3] is 0.47%. In addition, the viability in experiment [4] is 103%; in experiment [5], 98.4%. Besides, the inhibition in experiment [6] is 2.68%. Besides, in experiment [7], the RAM network inhibition was 5.4%.
For the compound `O=C1Nc2ccccc2C(O)(C(=O)NCc2ccco2)N1c1ccc(Cl)cc1` (stereo not given), the values for the growth inhibition in experiment [1] and in experiment [2] were -7.58% and -16.5%, respectively. In experiment [3], the viability increase was -4.11%. The viability is 98.6% in experiment [4] and 94.5% in experiment [5]. Besides, the inhibition in experiment [6] was 1.98%. Besides, the RAM network inhibition in experiment [7] was 4.83%.
Consider `Nc1nc(-c2ccc3c(c2)CCCC3)cs1`, for which the growth inhibition in experiment [1] was 2.05%; in experiment [2], 29.1%. The viability increase in experiment [3] is -0.58%. The viability in experiment [4] was 86.2%; in experiment [5] it was 88.2%. In addition, the inhibition in experiment [6] was 0.275%. In addition, in experiment [7], the RAM network inhibition was 2.64%.
Take `CCn1cc(C(=O)NCCCN2CC(C)CC(C)C2)c(=O)c2cc(S(=O)(=O)N(C)C)ccc21` (stereo not given): the growth inhibition in experiment [1] was -10.3%; in experiment [2], -19.1%. In experiment [3], the viability increase is -2.78%. Besides, the viability in experiment [4] is 96%; in experiment [5], 98.7%. The inhibition in experiment [6] was 0.88%. Further, the RAM network inhibition in experiment [7] is -0.73%.
For `O=C(CCCC(=O)NCC1CCCO1)NCC1CCCO1` (stereo not given), the growth inhibition in experiment [1] was -1.28%; in experiment [2], 7.34%. In addition, in experiment [3], the viability increase was -1.38%. Besides, the viability in experiment [4] and in experiment [5] was 101% each time. For the same compound, the inhibition in experiment [6] was 0.185%. Moreover, the RAM network inhibition in experiment [7] was 1.12%.
For `CCOC(=O)CC(=O)Nc1ccc(Br)cc1C(=O)O`, the growth inhibition was -18.4% in experiment [1] and -18.8% in experiment [2]. The viability increase in experiment [3] is 1.24%. Moreover, the viability in experiment [4] was 101%; in experiment [5] it was 97.2%. For the same compound, the inhibition in experiment [6] was 2.16%. In experiment [7], the RAM network inhibition was 7.52%.
Consider `Cn1nc(-c2ccc(Cl)cc2)c2cc(C(=O)N3CCN(c4ccccn4)CC3)sc21`, for which the results for the growth inhibition in experiment [1] and in experiment [2] were -0.13% and 28.7%, respectively. Further, in experiment [3], the viability increase was -5.31%. In addition, the viability in experiment [4] is 37%; in experiment [5] it was 35.1%. In addition, in experiment [6], the inhibition was -0.47%. The RAM network inhibition in experiment [7] is 4.7%.
In the case of `COCCNC(=O)CN(c1cc(C(F)(F)F)ccc1Cl)S(C)(=O)=O`, the growth inhibition in experiment [1] was -2.77%; in experiment [2] it was 1.25%. For the same compound, the viability increase in experiment [3] was -0.83%. For the same compound, the figures for the viability in experiment [4] and in experiment [5] were 99.9% and 97.5%, respectively. In addition, in experiment [6], the inhibition was 3.02%. For the same compound, the RAM network inhibition in experiment [7] was 0.87%.
In the case of `COCCN1C=C(C(=O)OC)C(c2ccc3c(c2)OCO3)C(C(=O)OC)=C1`, the values for the growth inhibition in experiment [1] and in experiment [2] were -9.64% and 1.92%, respectively. The viability increase in experiment [3] was 2.8%. Besides, the results for the viability in experiment [4] and in experiment [5] were 97.9% and 102%, respectively. Besides, the inhibition in experiment [6] is -0.19%. In addition, in experiment [7], the RAM network inhibition was 3.59%.
On to `CCn1c(/C=N/n2cnnc2)nc2ccccc21`, for which the growth inhibition in experiment [1] is -6.04%; in experiment [2], -5.67%. Further, the viability increase in experiment [3] was -0.75%. Also, the viability was 96.8% in experiment [4] and 92.8% in experiment [5]. The inhibition in experiment [6] is 1.56%. The RAM network inhibition in experiment [7] is -0.99%.
With `Cc1cccc(-n2ncc3c(N4CCOCC4)ncnc32)c1`, the figures for the growth inhibition in experiment [1] and in experiment [2] were 6.08% and 17.2%, respectively. For the same compound, in experiment [3], the viability increase is -0.68%. For the same compound, the viability in experiment [4] is 101%; in experiment [5], 90.5%. Besides, the inhibition in experiment [6] was 1.59%. Also, the RAM network inhibition in experiment [7] is 0.06%.
For the compound `CN(C)c1ccc(C(=O)Nc2nc3c(s2)CCCC3)cc1`, the growth inhibition in experiment [1] was 9.25%; in experiment [2] it was -3.03%. Also, the viability increase in experiment [3] is -0.42%. Besides, the results for the viability in experiment [4] and in experiment [5] were 69.7% and 72.4%, respectively. The inhibition in experiment [6] was 0.905%. In addition, the RAM network inhibition in experiment [7] was 1.19%.
In the case of `Cc1ccc(C2CC(c3ccccc3Cl)n3nc(N)nc3N2)cc1` (stereo not given), the values for the growth inhibition in experiment [1] and in experiment [2] were 0.815% and 6.86%, respectively. The viability increase in experiment [3] is 2.22%. Besides, the results for the viability in experiment [4] and in experiment [5] were 99.7% and 92.5%, respectively. Besides, the inhibition in experiment [6] is 1.88%. Besides, the RAM network inhibition in experiment [7] was 1.81%.
With `COCCn1c(=O)[nH]c2cc(C(=O)NCCN3CCN(c4ccccc4)CC3)ccc2c1=O`, the growth inhibition is -5.1% in experiment [1] and 7.77% in experiment [2]. Further, in experiment [3], the viability increase is -0.22%. In addition, the viability is 92.5% in experiment [4] and 93.2% in experiment [5]. Moreover, the inhibition in experiment [6] is 1.11%. Moreover, the RAM network inhibition in experiment [7] was 3.35%.

Usually viability stands for a read-out of living cells in per cent, often relative to untreated cells. As a reminder, the inhibition is the relative decrease from the control value, in per cent.
